Assay [1] has as its system Saccharomyces cerevisiae. The assay is described as follows: DNA damaging activity against RS322YK rad52 DNA repair gene deficient Saccharomyces cerevisiae mutant assessed as drug level required to produce 12 mm zone of inhibition after 48 hrs. Format: functional. Put shortly:
(§1)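 Agar well-diffusion test on Saccharomyces cerevisiae strains differing in DNA-repair genes. Sample is placed in a 100 μl well and the plate is incubated 48 h at 37°. The value is the concentration in μg/ml that gives a 12 mm diameter inhibition zone around the well.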

Assay [2] deals with Saccharomyces cerevisiae. The assay is described as follows: DNA damaging activity against RS167N rad6 DNA repair gene deficient Saccharomyces cerevisiae mutant assessed as drug level required to produce 12 mm zone of inhibition after 48 hrs. It counts as functional. Summed up:
as §1

Assay [3] relates to Saccharomyces cerevisiae. Description: DNA damaging activity against DNA repair gene deficient Saccharomyces cerevisiae mutant assessed as drug level required to produce 12 mm zone of inhibition after 48 hrs.

This note sets out measurements from ChEMBL document CHEMBL1148169, “Bioactive and other sesquiterpenoids from Porella cordeana” (1993).

Take `CC1(C)CCC[C@]2(C)[C@H]3C(=O)OCC3=CC[C@@H]12` [DRIMENIN]: the IC12 in assay [1] was 200 µg/mL; in assay [2], over 1000 µg/mL; in assay [3], over 1000 µg/mL.

As to `CC1(C)CCC[C@@]2(C)C1=CC(=O)C1=C2C(=O)OC1`, the IC12 in assay [1], in assay [2] and in assay [3] was over 1000 µg/mL in each case.

For the molecule `C[C@@H]1CCCC2=CC(=O)[C@@H]3[C@@H](C3(C)C)[C@]21C` [ARISTOLONE], the IC12 in assay [1] was 390 µg/mL; in assay [2], over 1000 µg/mL; in assay [3], over 1000 µg/mL.

`CC1(C)CCC[C@]2(C)C3=C(COC3=O)C(=O)C[C@@H]12`: the IC12 in assay [1], in assay [2] and in assay [3] was over 1000 µg/mL throughout.

For the molecule `C[C@@H]1[C@@H]2C[C@@]3(C)C(=O)c4ccoc4C[C@@]13C(=O)O2` [NORPINGUISANOLIDE], the IC12 in assay [1], in assay [2] and in assay [3] was over 1000 µg/mL throughout.
